From ChEMBL document CHEMBL4038309, “Design and Synthesis of Chlorinated and Fluorinated 7-Azaindenoisoquinolines as Potent Cytotoxic Anticancer Agents That Inhibit Topoisomerase I” (J Med Chem, 2017)
Activity calls are given as the source filed them. The rule behind the calls is not given here.

How the values were obtained:
SN12C = test: Antiproliferative activity against human SN12C cells assessed as growth inhibition; type: functional
Summary of the method: (§1)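 NCI-60 screen: single-dose pre-screen at 10 μM, then five concentrations from 0.01 to 100 μM. Values beyond the tested range are recorded as 0.01 or 100 μM.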

HOP-62 = test: Antiproliferative activity against human HOP62 cells assessed as growth inhibition; type: functional; summary of the method: as §1
UACC-62 = test: Antiproliferative activity against human UACC62 cells assessed as growth inhibition; type: functional; summary of the method: as §1
DU-145 = test: Antiproliferative activity against human DU145 cells assessed as growth inhibition; type: functional; summary of the method: as §1
OVCAR-3 = test: Antiproliferative activity against human OVCAR3 cells assessed as growth inhibition; type: functional; summary of the method: as §1
MCF7 = test: Antiproliferative activity against human MCF7 cells assessed as growth inhibition; type: functional; summary of the method: as §1
[1] = molecular target: T1, DNA topoisomerase 1 (Homo sapiens) (UniProt P11387); test: Inhibition of recombinant Top1 (unknown origin) assessed as Top 1 mediated DNA cleavage using 3'-[32P]-labeled 117 bp DNA as substrate at 0.1 to 100 uM after 20 mins by PAGE analysis
T1 sequence (whole entry): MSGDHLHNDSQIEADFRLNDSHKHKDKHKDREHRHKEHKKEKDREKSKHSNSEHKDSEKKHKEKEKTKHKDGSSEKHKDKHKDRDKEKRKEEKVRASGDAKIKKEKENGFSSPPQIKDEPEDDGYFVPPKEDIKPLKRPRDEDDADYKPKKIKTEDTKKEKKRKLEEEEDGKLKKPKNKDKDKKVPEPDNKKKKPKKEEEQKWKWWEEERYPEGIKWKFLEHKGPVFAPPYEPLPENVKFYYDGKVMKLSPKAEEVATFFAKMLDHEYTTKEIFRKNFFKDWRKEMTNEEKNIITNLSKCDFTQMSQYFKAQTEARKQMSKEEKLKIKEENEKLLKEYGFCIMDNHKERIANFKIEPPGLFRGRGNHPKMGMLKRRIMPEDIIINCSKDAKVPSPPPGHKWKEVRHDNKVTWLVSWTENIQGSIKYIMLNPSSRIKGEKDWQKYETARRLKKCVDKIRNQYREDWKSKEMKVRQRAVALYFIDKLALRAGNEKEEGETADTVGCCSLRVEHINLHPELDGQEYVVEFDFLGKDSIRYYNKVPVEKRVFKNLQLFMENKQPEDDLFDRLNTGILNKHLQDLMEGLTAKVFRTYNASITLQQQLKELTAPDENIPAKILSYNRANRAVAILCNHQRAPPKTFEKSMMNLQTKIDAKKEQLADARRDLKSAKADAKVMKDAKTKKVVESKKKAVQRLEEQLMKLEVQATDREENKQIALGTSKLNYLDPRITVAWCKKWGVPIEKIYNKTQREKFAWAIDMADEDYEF
Summary of the method: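 About 2 nM 3'-[32P]-labeled DNA with recombinant Top1 in 10 mM Tris-HCl pH 7.5, 50 mM KCl, 5 mM MgCl2, 0.1 mM EDTA, 15 μg/mL BSA, 25 °C, 20 min. Compound at 0.1, 1, 10 and 100 μM. Stopped with 0.5% SDS and formamide dye, then run on 20% denaturing PAGE with phosphorimaging.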

SF-539 = test: Antiproliferative activity against human SF539 cells assessed as growth inhibition; type: functional; summary of the method: as §1
HCT-116 = test: Antiproliferative activity against human HCT116 cells assessed as growth inhibition; type: functional; summary of the method: as §1
[2] = Toxicity in zebrafish embryo assessed as survival at 0.1 uM preincubated for 1 hr measured after 72 hrs (reference value: 82.5 +/- 8.4%); parameters: species or system Danio rerio; details: zebrafish embryos
[3] = Toxicity in zebrafish embryo assessed as survival at 0.1 uM preincubated for 1 hr measured after 120 hrs (reference value: 82.5 +/- 8.4%); parameters: species or system Danio rerio; details: zebrafish embryos
[4] = Toxicity in zebrafish embryo assessed as survival at 10 uM preincubated for 1 hr measured after 24 to 120 hrs (reference value: 82.5 to 86.2%); parameters: species or system Danio rerio; details: zebrafish embryos
[5] = Toxicity in zebrafish embryo assessed as survival at 0.1 uM preincubated for 1 hr measured after 96 hrs (reference value: 82.5 +/- 8.4%); parameters: species or system Danio rerio; details: zebrafish embryos
[6] = Toxicity in zebrafish embryo assessed as survival at 1 uM preincubated for 1 hr measured after 72 hrs (reference value: 82.5 +/- 8.4%); parameters: species or system Danio rerio; details: zebrafish embryos
[7] = Toxicity in zebrafish embryo assessed as survival at 0.01 uM preincubated for 1 hr measured after 48 hrs (reference value: 84.4 +/- 8.5%); parameters: species or system Danio rerio; details: zebrafish embryos
[8] = Toxicity in zebrafish embryo assessed as survival at 1 uM preincubated for 1 hr measured after 96 hrs (reference value: 82.5 +/- 8.4%); parameters: species or system Danio rerio; details: zebrafish embryos
[9] = Toxicity in zebrafish embryo assessed as survival at 0.01 uM preincubated for 1 hr measured after 96 hrs (reference value: 82.5 +/- 8.4%); parameters: species or system Danio rerio; details: zebrafish embryos
[10] = Toxicity in zebrafish embryo assessed as survival at 0.01 uM preincubated for 1 hr measured after 72 hrs (reference value: 82.5 +/- 8.4%); parameters: species or system Danio rerio; details: zebrafish embryos
[11] = Toxicity in zebrafish embryo assessed as survival at 0.1 uM preincubated for 1 hr measured after 48 hrs (reference value: 84.4 +/- 8.5%); parameters: species or system Danio rerio; details: zebrafish embryos
[12] = Toxicity in zebrafish embryo assessed as survival at 0.1 uM preincubated for 1 hr measured after 24 hrs (reference value: 86.2 +/- 8.5%); parameters: species or system Danio rerio; details: zebrafish embryos
[13] = Toxicity in zebrafish embryo assessed as survival at 1 uM preincubated for 1 hr measured after 48 hrs (reference value: 84.4 +/- 8.5%); parameters: species or system Danio rerio; details: zebrafish embryos
[14] = Toxicity in zebrafish embryo assessed as survival at 1 uM preincubated for 1 hr measured after 24 hrs (reference value: 86.2 +/- 8.5%); parameters: species or system Danio rerio; details: zebrafish embryos
[15] = Toxicity in zebrafish embryo assessed as survival at 0.01 uM preincubated for 1 hr measured after 120 hrs (reference value: 82.5 +/- 8.4%); parameters: species or system Danio rerio; details: zebrafish embryos
[16] = Toxicity in zebrafish embryo assessed as survival at 0.01 uM preincubated for 1 hr measured after 24 hrs (reference value: 86.2 +/- 8.5%); parameters: species or system Danio rerio; details: zebrafish embryos
[17] = Toxicity in zebrafish embryo assessed as survival at 1 uM preincubated for 1 hr measured after 120 hrs (reference value: 82.5 +/- 8.4%); parameters: species or system Danio rerio; details: zebrafish embryos

| SMILES | GI50 (SN12C) | GI50 (HOP-62) | GI50 (UACC-62) | GI50 (DU-145) | GI50 (OVCAR-3) | GI50 (MCF7) | Top1-mediated DNA cleavage activity (active/not active) [1] | GI50 (SF-539) | GI50 (HCT-116) | other results |
| --- | --- | --- | --- | --- | --- | --- | --- | --- | --- | --- |
| COc1cnc2c(c1)C(=O)c1c-2n(CCCNC(C)C)c(=O)c2cc(F)ccc12 | 164 nM | 107 nM | 271 nM | 210 nM | 190 nM | 31 nM | Active | 248 nM | 93 nM |  |
| O=C1c2ccccc2-c2c1c1ccc(Cl)cc1c(=O)n2CCCn1ccnc1 | 110 nM |  | 74 nM |  |  | 31 nM | Active |  |  |  |
| COc1cnc2c(c1)C(=O)c1c-2n(CCCN2CCCC2)c(=O)c2cc(Cl)ccc12 |  |  |  |  |  |  | Active |  |  |  |
| COc1cnc2c(c1)C(=O)c1c-2n(CCCN2CCCC2)c(=O)c2cc(F)ccc12 | 241 nM | 212 nM | 471 nM | 211 nM | 307 nM | 48 nM | Active | 360 nM | 153 nM |  |
| COc1cnc2c(c1)C(=O)c1c-2n(CCCN2CCOCC2)c(=O)c2cc(F)ccc12 | 320 nM | 187 nM | 235 nM | 341 nM | 250 nM | 44 nM | Active | 228 nM | 115 nM |  |
| COc1cnc2c(c1)C(=O)c1c-2n(CCCNC2=NCCS2)c(=O)c2cc(Cl)ccc12 |  | 42 nM | 95 nM | 92 nM | 1300 nM | 36 nM | Active | 470 nM | 350 nM |  |
| COc1cnc2c(c1)C(=O)c1c-2n(CCCN2CCC(O)CC2)c(=O)c2cc(F)ccc12 | 189 nM | 142 nM | 240 nM | 174 nM | 254 nM | 31 nM | inactive | 295 nM | 89 nM |  |
| COc1cnc2c(c1)C(=O)c1c-2n(CCCN2CCNCC2)c(=O)c2cc(F)ccc12 | 80 nM | 66 nM | 1260 nM | 62 nM | 335 nM | 34 nM | inactive | 532 nM | 91 nM |  |
| COc1cnc2c(c1)C(=O)c1c-2n(CCCn2ccnc2)c(=O)c2cc([N+](=O)[O-])ccc12 |  |  |  |  |  |  | Active |  |  | survival at 72 h, 0.1 µM [2]: 0%; survival at 120 h, 0.1 µM [3]: 0%; survival at 10 µM [4]: 0%; survival at 96 h, 0.1 µM [5]: 0%; survival at 72 h, 1 µM [6]: 0%; survival at 48 h, 0.01 µM [7]: 55.6%; survival at 96 h, 1 µM [8]: 0%; survival at 96 h, 0.01 µM [9]: 45%; survival at 72 h, 0.01 µM [10]: 45%; survival at 48 h, 0.1 µM [11]: 0%; survival at 24 h, 0.1 µM [12]: 5.6%; survival at 48 h, 1 µM [13]: 0%; survival at 24 h, 1 µM [14]: 0%; survival at 120 h, 0.01 µM [15]: 45%; survival at 24 h, 0.01 µM [16]: 62.5%; survival at 120 h, 1 µM [17]: 0% |
| CCNCCCn1c2c(c3ccc(F)cc3c1=O)C(=O)c1cc(OC)cnc1-2 | 151 nM | 149 nM | 341 nM | 215 nM | 282 nM | 42 nM | Active | 320 nM | 136 nM |  |
| CNCCCn1c2c(c3ccc(Cl)cc3c1=O)C(=O)c1cc(OC)cnc1-2 | 1180 nM | 220 nM | 574 nM | 331 nM | 1410 nM | 46 nM | Active | 730 nM | 550 nM |  |
| COc1cnc2c(c1)C(=O)c1c-2n(CCCN2CCOCC2)c(=O)c2cc(Cl)ccc12 |  | 270 nM | 180 nM | 410 nM | 780 nM | 90 nM | Active | 230 nM | 160 nM |  |
| COc1cnc2c(c1)C(=O)c1c-2n(CCCN2CCOCC2)c(=O)c2cc([N+](=O)[O-])ccc12 |  |  |  |  |  |  | Active |  |  |  |
| COc1cnc2c(c1)C(=O)c1c-2n(CCCNC(C)C)c(=O)c2cc(Cl)ccc12 | 417 nM | 70 nM | 303 nM | 173 nM | 1390 nM | 37 nM | Active | 554 nM | 138 nM |  |
| O=C1c2ccccc2-c2c1c1ccc([N+](=O)[O-])cc1c(=O)n2CCCn1ccnc1 |  |  |  |  |  |  | Active |  |  |  |
| COc1cnc2c(c1)C(=O)c1c-2n(CCCNC2=NCCS2)c(=O)c2cc(F)ccc12 | 238 nM | 59 nM | 344 nM | 144 nM | 567 nM | 33 nM | Active | 305 nM | 82 nM |  |
| COc1cnc2c(c1)C(=O)c1c-2n(CCCN2CCNCC2)c(=O)c2cc(Cl)ccc12 | 489 nM | 200 nM | 1430 nM | 242 nM | 1430 nM | 89 nM | inactive | 1330 nM | 298 nM |  |
| COc1cnc2c(c1)C(=O)c1c-2n(CCCn2ccnc2)c(=O)c2cc(F)ccc12 | < 10 nM | < 10 nM | 16 nM | < 10 nM | 43 nM | < 10 nM | Active | 24 nM | < 10 nM | survival at 72 h, 0.1 µM [2]: 45.6%; survival at 120 h, 0.1 µM [3]: 45.6%; survival at 10 µM [4]: 0%; survival at 96 h, 0.1 µM [5]: 45.6%; survival at 72 h, 1 µM [6]: 0%; survival at 48 h, 0.01 µM [7]: 87.5%; survival at 96 h, 1 µM [8]: 0%; survival at 96 h, 0.01 µM [9]: 87.5%; survival at 72 h, 0.01 µM [10]: 87.5%; survival at 48 h, 0.1 µM [11]: 62.5%; survival at 24 h, 0.1 µM [12]: 86.2%; survival at 48 h, 1 µM [13]: 0%; survival at 24 h, 1 µM [14]: 28.8%; survival at 120 h, 0.01 µM [15]: 87.5%; survival at 24 h, 0.01 µM [16]: 87.5%; survival at 120 h, 1 µM [17]: 0% |
| CNCCCn1c2c(c3ccc(F)cc3c1=O)C(=O)c1cc(OC)cnc1-2 | 211 nM | 142 nM | 608 nM | 202 nM | 263 nM | 34 nM | inactive | 368 nM | 143 nM |  |
